Screening data (PubChem BioAssay)
NPY-Y1 antag – antagonists of human neuropeptide Y receptor Y1; actives 1% (n = 200,000); inhibition, % at 3.6 µM; P25929; HEK293-CNG Y1 cells, membrane potential fluorescence; NPY at EC95, then isoproterenol;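 active = inhibition above the campaign mean inhibition of all tested compounds plus 3 SD, cut at about 20% in these data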;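 note: 0% = DMSO wells given NPY plus isoproterenol and 100% = isoproterenol alone without NPY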
Target sequence (P25929 whole entry, looked up): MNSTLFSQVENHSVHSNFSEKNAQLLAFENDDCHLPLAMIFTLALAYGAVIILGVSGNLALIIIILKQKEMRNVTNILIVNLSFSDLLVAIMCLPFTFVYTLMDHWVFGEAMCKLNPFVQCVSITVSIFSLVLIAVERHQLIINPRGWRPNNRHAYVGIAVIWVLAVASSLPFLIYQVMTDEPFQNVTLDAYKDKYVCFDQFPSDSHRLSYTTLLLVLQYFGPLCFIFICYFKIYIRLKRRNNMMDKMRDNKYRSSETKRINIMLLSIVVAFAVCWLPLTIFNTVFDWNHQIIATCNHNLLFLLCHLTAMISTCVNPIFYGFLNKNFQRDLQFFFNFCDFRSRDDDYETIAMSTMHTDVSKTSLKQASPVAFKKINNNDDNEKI
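Material: HEK293 cells with Y1 receptor plus CNG channel; times: compound incubation 1 h at room temperature, readout 45 min post-stimulation; signal: fluorescence, membrane potential probe; read-out basis: fluorescence ratio normalized to % inhibition between controls; benchmarks: full-block control isoproterenol-only wells, zero-block control NPY plus isoproterenol wells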
NPY1 pot ag – potentiates or activates human NPY-Y1 receptor; NPY-Y1 expressing cells, potentiator/agonist activation; activation, % at 3.6 µM; actives 0.37% (n = 220,000); AID 1304; in the data active = activation above about 33%, passing the limit was not always enough;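 note: cells stimulated with NPY at EC10 then isoproterenol at EC100; 0% = low agonist plus stimulus and 100% = saturating agonist plus stimulus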
NPY-Y2 PAM-ag – potentiates or activates human NPY-Y2 receptor; actives 0.45% (n = 220,000); activation, % at 3.6 µM; cells expressing NPY-Y2, potentiator/agonist read-out; AID 1359; in the data active = activation above about 27%;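 note: cells stimulated with NPY near EC25 plus isoproterenol at EC100; 0% = vehicle plus submaximal agonist and 100% = vehicle plus saturating agonist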
NPY-Y2 antag – antagonists of human neuropeptide Y receptor Y2. P49146. NPY-Y2 expressing cells, antagonist mode. inhibition, % at 2.7 µM. actives 0.99% (n = 140,000). AID 793; in the data active = inhibition above about 17%;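 note: 0% = vehicle with agonist challenge and 100% = reference antagonist with challenge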
RAM inhibit – yeast RAM network inhibition; S. cerevisiae dse1pr::URA3 reporter, 5-FOA growth OD615, 2 d; analog-sensitive cbk1-as2 kinase mutant strain; inhibition, % at 50 µM; actives 1.8% (n = 190,000); AID 868;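 active = inhibition above a set limit, 3 SD over mean compound inhibition, cut at about 8.4% in these data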;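 note: 0% = DMSO-only wells with no growth and 100% = 10 µM 1-NA-PP1 full growth; inhibition rescues growth on 5-FOA so higher OD means more RAM inhibition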
WT yeast gro inh – growth inhibition of WT yeast, mitochondrial fusion screen; AID 1362; actives 2.1% (n = 190,000); inhibition, % at 10 µM; mitochondrial fusion phenotypic screen, WT strain; in the data active = inhibition above about 58%; tested in S. cerevisiae
* hit, by the source's call; / = not tested or not shown. Rows were chosen to be rich in hits. Some 4.9% of all compounds tested hit in one or more screens of this group.

SMILES	NPY-Y1 antag	NPY1 pot ag	NPY-Y2 PAM-ag	NPY-Y2 antag	RAM inhibit	WT yeast gro inh
O=C(NNc1ccc(Cl)cc1)c1cccs1	/	-2.0	9.6	/	/	/
CCOC(=O)Cn1nc(-c2ccccc2)c2ccccc2c1=O	2.7	2.9	-6.1	3.2	/	/
Cc1ccc(CNC(=O)CSc2nc3c(sc4ccccc43)c(=O)n2CCCN2CCCC2)cc1	20.7*	-31.8	-21.9	/	0.2	7.1
O=C(CSc1nnc(Cc2cccs2)n1Cc1ccco1)Nc1ccc(Br)cc1	2.7	10.0	-10.3	9.2	0.8	/
CC(=O)Nc1cccc(NC(=O)C(=O)c2cn(CC(=O)N3CCCCC3)c3ccccc23)c1	2.0	1.1	8.8	/	3.6	5.1
O=C(COC(=O)/C=C/c1cccc(Br)c1)NCCC1=CCCCC1	2.0	0.3	8.1	9.7	9.8*	10.1
CCN1CCN(c2ncc(C(=O)Nc3cc(Cl)c(OC)cc3OC)c3ccccc23)CC1	4.7	-10.2	3.4	2.2	-0.1	2.0
COC(=O)N/N=C/c1ccccc1Cl	4.2	0.7	-9.7	/	2.0	-0.3
Clc1ccc(OCc2nnc(SCc3nnc(-c4ccccc4)o3)o2)c(Cl)c1	7.2	-48.5	-26.2	12.4	9.6*	29.3
CC(SCC(=O)NC(C)C1CC2CCC1C2)C(=O)O (configuration not stated)	-1.3	-21.8	0.5	0.8	-0.8	-9.6
O=C(Nc1ccc(F)cc1)Nc1cc(OCC(F)(F)F)cc(OCC(F)(F)F)c1	-14.4	65.5*	53.6*	-3.1	3.3	20.3
Cc1ccc(-n2nnnc2C(Cl)c2nnnn2-c2ccc(C)cc2)cc1	-1.9	-4.5	-6.0	15.4	-1.3	74.2*
Cc1cc(C)c(C#N)c(N2CCN(CCOc3ccc(Cl)cc3)CC2)n1	13.6	-51.0	-17.2	7.5	0.3	65.2*
O=C(CSCc1nc2ccccc2[nH]1)Nc1ccc2ccccc2c1	-0.1	-5.1	2.1	-1.0	0.8	2.3
COCc1c(C(=O)NC2CCCCCC2)oc2ccccc12	7.0	2.9	7.2	/	1.4	-12.9
Cc1ccccc1NC(=S)N(Cc1cccs1)C1CCCCC1	0.6	14.2	3.5	/	2.0	67.1*
CC(=O)CSc1nc(C(F)(F)F)cc(=O)n1-c1ccccc1	3.5	-5.8	6.4	0.4	1.2	12.4
CN(C)CCNC(=O)CNC(=S)N(Cc1ccccc1)Cc1ccccc1F	3.1	7.2	1.0	/	-0.9	19.8
CC(=O)Oc1c(Cl)cc(Cl)cc1/C=C/c1ccc2ccccc2n1	5.6	-2.0	17.6	7.4	0.6	83.0*
CC1=CC(C)(C)N(C(=O)CCl)c2cc(C)ccc21	-0.1	7.7	2.4	/	0.4	-29.1
NS(=O)(=O)c1ccc(NC(=O)N2c3ccccc3Sc3ccccc32)cc1	-3.5	26.4	11.7	-0.8	9.4*	18.4
c1ccc(-c2noc(CN3CCN(c4ccccc4)CC3)n2)cc1	7.4	-18.4	-3.3	5.9	-0.2	8.3
O=C(CCc1ccccc1)Nc1nncs1	4.5	0.3	8.5	0.6	1.8	7.4
Cc1cc(C(=O)CSc2nc3ccccc3o2)c(C)n1CC1CCCO1 (configuration not stated)	5.3	-8.3	-7.4	3.4	5.3	-17.5
CC(C)C[C@H](NC(=O)Nc1ccc2c(c1)OCCO2)C(=O)O	/	14.4	-3.8	/	/	/
SMILES	NPY-Y1 antag	NPY1 pot ag	NPY-Y2 PAM-ag	NPY-Y2 antag	RAM inhibit	WT yeast gro inh
COc1ccc(C(=O)COC(=O)c2cc(S(=O)(=O)NCc3ccccc3)ccc2O)cc1	0.1	7.1	7.9	/	9.1*	6.8
CC(Oc1ccc(Cl)cc1)c1ccnn1S(=O)(=O)c1ccc(Cl)cc1 (configuration not stated)	21.0*	-8.7	-20.3	21.9*	3.2	49.3
CCCCOc1ccc(C(=O)OCC(=O)Nc2cc(C)c(C)cc2[N+](=O)[O-])cc1	1.3	-11.3	-3.2	4.0	10.8*	-23.6
COc1ccccc1-c1cc(C(F)(F)F)nc(NCc2ccco2)n1	3.8	-7.2	-17.1	6.8	8.3	60.0*
O=C(Nc1ccc(Cl)cc1C(=O)Nc1ccc(Br)cn1)c1ccco1	20.9*	-90.8	-27.5	30.8*	1.1	78.6
CC1=[N+](C)c2ccc3ccccc3c2C1(C)C	27.0*	-71.0	-32.0	21.8*	2.9	79.2*
C=CCNC(=S)N(CC)c1cccc2ccccc12	-0.7	1.7	-4.6	/	0.0	61.7*
COc1ccc(C(=O)Nn2c(SCC(=O)NCC3CCCO3)nc3ccccc3c2=O)cc1 (configuration not stated)	-0.1	-4.3	-1.9	2.0	4.3	10.9
COc1ccc(-c2noc(-c3ccccc3C(=O)Nc3cccnc3)n2)cc1	-1.2	-5.4	-15.8	2.6	1.7	-12.7
CCCCOc1ccc(C(C)NC(=O)CCS(=O)(=O)Cc2ccccc2F)cc1 (configuration not stated)	3.0	-9.2	5.2	4.9	3.7	-0.7
O=C(c1ccc(CSc2nc3ccncc3[nH]2)cc1)N1CCN(c2cccc(Cl)c2)CC1	1.5	50.0*	36.1*	-1.1	0.1	-3.2
CCOc1ccc(NC(=O)Nc2cc(OCC(F)(F)F)cc(OCC(F)(F)F)c2)cc1	-5.4	10.8	16.3	-5.9	4.4	3.8
COc1ccc([C@H]2[C@H](C(=O)C(C)(C)C)N3N=Cc4ccccc4C3[C@]23N=C(c2ccccc2)OC3=O)cc1 (some centres not stated)	26.7*	12.9	5.7	0.7	3.4	-2.6
CC1CCN(S(=O)(=O)N2CCC(C(=O)NCc3cccs3)CC2)CC1	-6.2	-23.9	-3.0	3.4	0.0	-3.7
CCn1c(CNC(=O)c2ccco2)nnc1SCC(=O)Nc1cc(C(F)(F)F)ccc1Cl	2.1	-4.5	2.0	0.2	0.9	70.2*
Cc1cc(NC(=O)c2sc(Nc3ccc(F)c(Cl)c3)nc2N)no1	-7.5	17.7	5.3	/	2.7	1.0
Cn1cccc1/C=C1\CCc2ccccc2C1=O	-2.0	-0.1	11.5	/	-0.4	59.7*
CCc1ccccc1NC(=O)/C(C#N)=C\c1ccc(Sc2ccccc2)o1	13.7	-61.7	-29.5	7.5	4.2	-8.5
CCCCc1ccc(/C=C2\C(=O)ON=C2c2ccccc2)s1	-0.2	3.4	-5.0	3.3	8.8*	-1.4
Cc1occc1C(=O)O/N=C(\N)c1ccccc1	/	10.5	-7.9	/	/	/
CCc1nnc(NC(=O)c2ccc(S(=O)(=O)N3CCCc4ccccc43)cc2)o1	5.7	-10.6	-7.5	4.8	1.4	69.9*
CC(C)(C)c1ccc(OCCC(=O)NC2=NCCS2)cc1	5.0	6.0	-11.5	0.9	-0.8	76.5*
